Compound activity from PubChem.
Arr AP2 block: blocks beta-arrestin peptide binding to AP2 adaptin. FITC-arrestin peptide / GST-AP2 beads, flow cytometry; AP2 beta2 appendage carries R879A mutation. inhibition, % at 10 µM. 340,000 compounds, 0.31% hits;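 active = inhibition above a set limit, near 3 SD of compounds lacking own fluorescence, cut at about 54% in these data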;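 note: plate controls were DMSO wells for no effect and 5 µM unlabelled arrestin peptide for full effect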
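Measured by: flow cytometry, FL1 (488/535 nm); Material: AP2 appendage R879A on GSH beads; Evaluation: percent response; Timing: pre-incubation 12 min, peptide binding 1 h, room temperature; Also added: 50 nM FITC-arrestin peptide; Medium: PBS with 0.05% Tween 20 and 0.1% BSA.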
ALR H2O2 inh: human ALR oxidase inhibition via reduced H2O2; P55789; purified ALR, DTT oxidation, H2O2 HRP-luminol luminescence; inhibition, % (concentration not given with the values); 290,000 compounds, 3.8% hits; AID 485317;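 active = mean replicate inhibition above about 79%, with every replicate also reaching it, limit read from the data; inconclusive = only one of the two criteria met; inactive = mean below limit and not every replicate reaching it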
Target sequence (P55789 whole entry, looked up): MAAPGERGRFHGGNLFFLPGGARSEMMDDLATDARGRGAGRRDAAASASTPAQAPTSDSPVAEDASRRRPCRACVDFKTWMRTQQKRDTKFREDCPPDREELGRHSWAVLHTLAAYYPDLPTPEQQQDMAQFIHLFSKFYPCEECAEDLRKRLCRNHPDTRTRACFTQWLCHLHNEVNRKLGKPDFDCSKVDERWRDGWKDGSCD
PolyA inh: blocks polyadenylation in yeast reporter cells | S. cerevisiae SKY197-pL101 polyadenylation reporter, beta-gal luminescence; efflux-impaired pdr1/pdr3 knockout yeast; score 100 = 6 SD above DMSO | AID 1875 | activity score, % at 12 µM | 300,000 compounds, 0.02% hits;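 active = lowest replicate activity score at least 50, where 100 means six control SD above control mean; inconclusive = lowest score under 50 but half or more replicates reach 50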;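 note: yeast exposed to compound for 9 h at 30 °C; higher score means more reporter readthrough which indicates perturbed polyadenylation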
NALP1 yeast inh: inhibitors of NALP1 inflammasome in yeast. 280,000 compounds, 0.61% hits. inhibition, % at 10 µM. S. cerevisiae NALP1/ASC/caspase-1 growth, X-gal OD620, 72 h; in the data active = inhibition mostly above about 24%, no sharp cut-off; inactive = mostly below about 32%
Pemphigus Ab inh: human desmoglein-3 autoantibody binding inhibition | P32926 | DSG3-coupled beads, scFv-anti-DSG3-GFP binding, flow cytometry; hits give low values | binding (percent of control), % at 10 µM | 310,000 compounds, 0.48% hits | AID 588358;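 active = binding more than 3 SD below its plate's average and above zero; inconclusive = below that plate limit but binding exactly zero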;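 note: hits lower antibody fragment binding to DSG3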
NLRP3 yeast inh: inhibitors of NALP3 inflammasome in yeast. 330,000 compounds, 0.39% hits. Yeast reconstituted NLRP3/ASC/caspase-1, beta-gal luminescence, 24 h. inhibition, % at 10 µM;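 active = inhibition of 50% or more; inactive = inhibition below 50%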;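 note: plate controls were induced DMSO wells for no effect and uninduced yeast grown without galactose for full effect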
* = called active by the depositor; u = inconclusive; x = no result given. An excerpt weighted towards active compounds, which were near 4.6% of everything screened.

SMILES	Arr AP2 block	ALR H2O2 inh	PolyA inh	NALP1 yeast inh	Pemphigus Ab inh	NLRP3 yeast inh
COc1ccccc1-c1cn(S(=O)(=O)c2ccc(F)cc2)nc1N	3	19	-4	6	x	22
COC(=O)c1ccc(/C=N/Nc2nc3ccccc3[nH]2)cc1	0	51	7	-16	112	22
COC(=O)c1cc(C(=O)Cc2ccccc2)c[nH]1	x	-11	-2	4	x	20
COc1ccccc1CCC(=O)NCCCn1ccc2ccccc21	19	-26	-12	-10	102	33
CCOC(=O)c1[nH]c(C)c(C(=O)N2CCN(c3ccccc3)CC2)c1C	23	98*	-4	5	105	3
COc1cccc(C(=O)c2ccncc2C(=O)O)c1OC	x	x	x	x	109	x
O=C(c1ccc(S(=O)(=O)Nc2ccccc2F)cc1)N1CCN(c2ccccc2O)CC1	5	35	9	x	91	22
Cc1ccc(C(=O)Nc2ccc(O)cc2C(=O)O)cc1	-3	36	0	11	104	14
CCc1c(C)sc(NC(=O)c2cc(C(C)C)on2)c1C#N	11	6	0	6	95	31
Cc1ccc(NC(=O)CSC2=NCCN2)cc1	-2	-3	8	22	102	0
O=C(Cc1ccc(Cl)cc1)N1CCN(c2ccc(F)cc2)CC1	0	65	0	21	101	14
Cc1cccc(NC(=O)CC2C(=O)NC3CCCCC3N2C(=O)c2ccccc2Cl)c1 (stereo not given)	36	-7	26	x	89*	8
Cc1noc(NS(=O)(=O)c2ccc(NC(=O)c3ccoc3C)cc2)c1C	-8	12	-2	1	x	3
CCN1/C(=C2\C(=O)N(C)C(=S)N2c2ccccc2)C=Cc2ccccc21	-20	98*	-7	x	88	5
CCn1c(N)c(C(N)=O)sc1=S	-8	98*	-19	7	103	3
COc1cc(/C=C/C(=O)N[C@@H](Cc2c[nH]c3ccccc23)C(=O)O)ccc1O	4	86*	0	8	97	18
CCOC(=O)N1CCC(N2C(=O)c3ccccc3C2Nc2ccc(C)cc2)CC1 (stereo not given)	-2	99*	-12	6	104	10
CC(C)N1C/C(=C/c2cccnc2)C(=O)/C(=C/c2cccnc2)C1	4	x	x	106*	106	x
Cc1ccc(-n2c(COc3cccc(C)c3)n[nH]c2=S)cc1	-31	35	-25	3	113	27
Cc1cn(CC(=O)NCCN2CCOCC2)c(=O)[nH]c1=O	-3	x	x	x	101	x
c1ccc(CN2C3=NCCN3c3ccccc32)cc1	1	96*	-14	20	102	0
CN(C(=O)CCNC(=O)Cn1cnc2ccccc2c1=O)c1ccccc1F	43	0	22	-8	97	8
O=C(CSc1ccc2nnc(-c3ccccn3)n2n1)Nc1ccc(F)cc1F	-3	-11	6	24	62	15
CC(C)=C[C@H]1C[C@H](C)[C@H]2CC[C@H](C)c3c(O[C@@H]4OC[C@@H](O)[C@H](O)C4O)c(O)c(C)c1c32 (stereo not given in full)	0	5	x	x	103	-3
CCN1C(=O)c2ccc(C(=O)Nc3ccc(O)cc3C)cc2C1=O	-3	99*	-10	10	123	9
SMILES	Arr AP2 block	ALR H2O2 inh	PolyA inh	NALP1 yeast inh	Pemphigus Ab inh	NLRP3 yeast inh
O=C(/C=C/c1cccs1)N1CCN(c2ccc(O)cc2)CC1	54	99*	-2	3	104	-31
Cc1ccc(C(=O)n2nc(-c3ccccc3)nc2NCc2ccco2)cc1	13	2	-11	12	101	8
O=C(NC1CCCCC1)N1CCN(c2ccccc2)CC1	1	x	-2	-10	106	17
Clc1ccc(SCc2cn3ccccc3n2)cc1	-8	-12	-14	-3	103	42
Cc1cccc(/C(N)=N/OC(=O)C23CC4CC(CC(C4)C2)C3)c1	25	x	-5	59*	109	9
Cc1ccc(N2CC(=O)N(NC(=O)CN3CCN(c4ccccc4)CC3)CC2=O)cc1	1	85*	-1	-3	107	9
Cc1cc(N2C(=O)C(O)=C(C(=O)c3cc4ccccc4o3)C2c2ccc(OC(C)C)cc2)no1 (stereo not given)	0	96*	13	4	u	8
Cc1ccc2nc(Cc3ccc(N)cc3)[nH]c2c1	23	x	-7	7	87	0
Cc1nnsc1S(=O)c1ccc(Cl)cc1 (stereo not given)	10	x	5	-3	92	-2
CC(C)(C)c1nc(SCC(=O)Nc2ccc(N3CCOCC3)cc2)c2ccccc2n1	12	98*	1	9	x	21
CCOc1ccccc1CN1CCNC(=O)C1CC(=O)N(C)C1CCOCC1 (stereo not given)	5	-26	17	-1	105	3
CC1CN(C(=O)CSc2nc(N)c(NC(=O)c3ccc(C(F)(F)F)cc3)c(=O)[nH]2)CC(C)O1 (stereo not given)	x	x	x	x	98	x
Cn1c(CSCc2ccc(Cl)c(Cl)c2)n[nH]c1=S	-8	90*	-17	7	106	-2
Cc1cccc(-n2c(O)c(/C=N/NC(=O)c3ccccc3Cl)c3ccccc3c2=O)n1	9	96*	33	29	129	15
Cc1ccc(CN(C)C(=O)CCc2nc3sc4c(c3c(=O)[nH]2)CCCC4)o1	3	98*	1	14	103	9
C=CCOc1ccc(CNCc2cccnc2)cc1OCC	36	94*	3	26	97	4
O=C1c2ccccc2NC2(CCCCC2)N1c1ccc(O)cc1	-51	99*	-9	12	113	8
Cc1cccn2c(=O)c3cc(C#N)c(=NC(=O)c4ccccc4)n(Cc4ccco4)c3nc12	8	89*	-3	x	110	11
COc1ccc(C2C3=C(CC(C)(C)CC3=O)Nc3cc4c(cc32)OCO4)cc1 (stereo not given)	33	u	-7	6	109	-2
O=C(c1ccc(CNS(=O)(=O)c2ccc(F)cc2)cc1)N1CCCCCC1	x	x	x	x	99	x
O=C1[C@H]2[C@@H](c3ccc(Cl)cc3)N3C(=O)N(c4cccc(Br)c4)C(=O)[C@@]3(Cc3ccc(Cl)cc3)[C@H]2C(=O)N1C1CCCCC1	2	35	0	14	98	-8
COc1cc([C@@H]2Oc3cc(C4Oc5cc(O)cc(O)c5C(=O)[C@H]4O)ccc3O[C@H]2CO)ccc1O (stereo not given in full)	13	99*	x	x	110	x
